In the library only some 1% were active in any assay of this set; here they are far more common.
Rad51 HR inh: human RAD51 strand exchange inhibitors, primary screen, biochemical, fluorescence. AID 1385, 2008. DNA repair protein RAD51 homolog 1 (Homo sapiens), Q06609. 200,000 compounds, 0.085% hits. hRad51 DNA strand exchange, fluorescence dequenching. inhibition, % at 10 µM;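 active = inhibition above 40% at the single screening dose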;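 also: 0% = DMSO control wells and 100% = blanks with heterologous ssDNA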
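Material: Human Rad51 nucleoprotein filaments preassembled on unlabelled ssDNA | Also added: Labelled 47-mer dsDNA for strand exchange | Dosing: Single dose, 10 µM final compound | Schedule: 30-min compound preincubation and 15-min exchange, both room temperature | Technique: Fluorescence dequenching at 485/520 nm | Measure: Percent inhibition relative to plate controls and blanks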
TNF necrop inh: inhibitors of TNF-alpha triggered necroptosis, primary screen, cell-based, Jurkat FADD-/-, single concentration | activation (protection from cell death), % at 10 µM | Jurkat FADD-/- TNF necroptosis rescue, ATP luminescence, 24 h; 0 = TNF only, 100 = no-TNF cells | 220,000 compounds, 0.068% hits | AID 463075, 2010;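 active = activation, meaning protection from cell death, of at least 50% relative to plate controls; inactive = activation below 50%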;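 also: necroptosis triggered by 40 ng/mL TNF-alpha added together with compound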
L929 necroptosis: inhibitors of zVAD-triggered necroptosis, primary screen, L929 cells | 220,000 compounds, 0.38% hits | viability rescue, % at 10 µM | L929 zVAD necroptosis rescue, ATP luminescence, 24 h; with zVAD 60 µM | AID 1377, 2008;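 active = activation, scaled between plate controls, above about 75%, limit read from the data; inactive = activation under that limit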;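 also: 0% = zVAD with DMSO and 100% = DMSO alone without zVAD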
HMGR II inh: inhibitors of E. faecalis class II HMGR, primary screen, biochemical, Enterococcus faecalis | AID 1066, 2008 | HMG-CoA reductase (Enterococcus faecalis, mvaE) | 190,000 compounds, 0.41% hits | purified E. faecalis HMGR, NADPH absorbance 340 nm kinetic | inhibition, % at 10 µM;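 active = inhibition above a set limit, the median over all tested compounds plus 3 SD, cut at about 9.5% in these data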;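 also: enzyme runs in reverse so mevalonate oxidation gives rising NADPH absorbance; 0% = complete reaction with DMSO and 100% = background rate lacking mevalonate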
PERK inhibitor: block of dimerizer-induced PERK translation repression, primary screen, PERK inhibitor project, CHO PERK-DD cells, SEAP luminescence, HTS. inhibition, % at 5.6 µM. CHO PERK-DD fusion, SEAP luminescence translation reporter. 220,000 compounds, 0.17% hits. Eukaryotic translation initiation factor 2-alpha kinase 3 (Homo sapiens), Q9NZJ5;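 active = inhibition above the mean inhibition of all tested compounds plus 3 SD, set separately per screening campaign, cut at about 2.9% in these data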;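 also: PERK kinase domain activated by AP20187 dimerizer at 100 nM; 0% = DMSO with dimerizer and 100% = rapamycin at 8.4 µM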
Target sequence (Q9NZJ5 whole entry, looked up, the tested form may be a part): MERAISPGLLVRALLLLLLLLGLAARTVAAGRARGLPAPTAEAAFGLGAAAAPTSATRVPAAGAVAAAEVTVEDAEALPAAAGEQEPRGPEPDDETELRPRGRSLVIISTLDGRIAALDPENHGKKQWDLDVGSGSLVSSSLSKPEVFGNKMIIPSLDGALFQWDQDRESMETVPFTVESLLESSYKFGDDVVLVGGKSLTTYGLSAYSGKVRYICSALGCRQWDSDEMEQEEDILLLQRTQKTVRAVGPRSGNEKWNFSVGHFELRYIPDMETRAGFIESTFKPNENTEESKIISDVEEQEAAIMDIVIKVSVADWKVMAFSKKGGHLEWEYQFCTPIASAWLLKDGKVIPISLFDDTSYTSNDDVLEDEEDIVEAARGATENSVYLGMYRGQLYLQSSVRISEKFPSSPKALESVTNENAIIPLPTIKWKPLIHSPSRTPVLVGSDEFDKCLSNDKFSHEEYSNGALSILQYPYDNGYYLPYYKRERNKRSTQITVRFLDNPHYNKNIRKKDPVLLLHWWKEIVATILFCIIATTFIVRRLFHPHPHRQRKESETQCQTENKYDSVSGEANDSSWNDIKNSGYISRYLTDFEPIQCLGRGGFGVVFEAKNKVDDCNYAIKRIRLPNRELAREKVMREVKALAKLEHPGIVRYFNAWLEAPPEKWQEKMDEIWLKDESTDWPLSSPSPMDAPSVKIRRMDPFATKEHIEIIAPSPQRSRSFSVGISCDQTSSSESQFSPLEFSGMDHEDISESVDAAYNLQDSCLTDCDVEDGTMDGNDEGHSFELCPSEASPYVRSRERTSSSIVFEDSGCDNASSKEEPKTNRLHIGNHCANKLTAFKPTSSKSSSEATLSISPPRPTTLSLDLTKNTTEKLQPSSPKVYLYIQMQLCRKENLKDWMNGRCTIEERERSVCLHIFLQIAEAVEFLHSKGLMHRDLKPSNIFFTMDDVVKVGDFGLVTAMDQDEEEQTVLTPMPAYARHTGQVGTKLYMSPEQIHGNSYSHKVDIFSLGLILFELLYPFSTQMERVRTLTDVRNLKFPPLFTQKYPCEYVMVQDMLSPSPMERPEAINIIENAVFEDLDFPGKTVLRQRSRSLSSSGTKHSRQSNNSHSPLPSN
zVAD necrop conf: inhibitors of zVAD-triggered necroptosis in L929, confirmation, L929 cells, duplicate runs | shares compounds with L929 necroptosis | L929 zVAD-induced necroptosis rescue, ATP luminescence, 24 h | 760 compounds, 16% hits | activation (protection from necroptosis), % at 10 µM | AID 463117, 2010;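 active = mean protection from necroptosis of at least 50% over duplicate tests; inactive = mean protection below 50%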;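 also: 0% = cells with zVAD alone and 100% = vehicle cells without zVAD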
Numbers without * were called inactive; / = no result shown.

SMILES	Rad51 HR inh	TNF necrop inh	L929 necroptosis	HMGR II inh	PERK inhibitor	zVAD necrop conf
Cc1cnc(NC(=O)c2cc3c(s2)CCCC3)s1	5.6	47.5	79.1*	-1.4	-0.5	79.0*
NC(=O)c1ccc(NC(=O)c2cccc3c2OCCCO3)cc1	4.1	1.3	1.0	/	-0.2	/
C#Cc1ccc([C@H]2C=C(C(=O)Nc3ccccc3)O[C@@H](OCc3ccc(CO)cc3)C2)cc1	5.4	4.0	-1.2	/	/	/
Cc1cc(C)cc(C(=O)NCC(=O)OCC(=O)NCc2ccco2)c1	/	-0.4	-0.6	-8.0	0.6	/
O=C(OCn1ncc(Br)c(Br)c1=O)c1ccc(F)cc1	2.7	-23.9	112.7*	0.2	-1.3	135.9*
COc1cc(/C=N/Nc2ncnc3sc4c(c23)CCC4)ccc1O	/	9.6	82.0*	-2.6	-0.8	38.4
COc1cc(/C=N/NC(=O)c2sc(N)c(C#N)c2C)cc(Br)c1O	/	5.4	99.4*	-4.3	1.7	39.4
O=C(Nc1cccc2ccccc12)c1ccc(Br)o1	/	-1.0	0.0	-1.4	-0.1	/
COc1ccc2nc(NC(=O)CCNC(=O)c3ccccc3Cl)sc2c1	2.6	1.6	78.0*	-5.9	0.9	2.9
Cc1ccc(NC(=O)CSc2ccc(-c3cccnc3)nn2)cc1Cl	4.0	1.2	81.5*	-5.3	0.7	0.8
CCOP(=O)(OCC)C(NC(=O)c1cccs1)C(F)(F)F (centres undefined)	-4.2	-0.9	1.2	-1.6	0.6	/
Cc1cc(NC(=S)Nc2ccc(C)c(Cl)c2)n[nH]1	14.1	2.0	1.4	-2.9	0.3	/
CCOc1ccccc1NC(=O)Nc1ccccn1	2.8	-0.5	79.1*	/	0.2	3.3
O=C(Nc1cccc(Cl)c1)Nc1csc([N+](=O)[O-])c1	9.3	-10.7	3.2	/	0.5	/
C(=N\Nc1nc2ccccc2[nH]1)/c1ccccc1	-4.8	12.7	84.5*	-3.8	-0.1	6.7
CC(=O)Nc1ccc(C)c(NS(=O)(=O)c2cccc(C(F)(F)F)c2)c1	16.7	-1.0	-0.1	/	0.5	/
Cc1cc(C(=O)NN=C2CCCCCC2)c(C)o1	2.4	0.8	0.0	/	2.2	/
C=CCNC(=O)NC(=O)COC(=O)[C@H](C)NS(=O)(=O)c1c(C)c(C)cc(C)c1C	16.0	-0.2	0.1	/	1.4	/
Cc1ccc(NC(=O)c2ccccc2)cc1-n1cnnn1	-5.1	1.6	75.2*	1.4	-1.1	5.5
CCCC(=O)n1nc(-c2cccnc2)nc1NCc1cccs1	/	1.7	77.1*	-1.6	2.0	0.7
O=C1OC(c2cccs2)=N/C1=C\c1ccc(-c2ccccc2Cl)o1	0.3	-3.4	-0.3	-2.5	0.1	/
COc1ccc2nc(NC(=O)CN3CCOCC3)sc2c1	0.8	0.8	10.9	-4.3	-0.2	/
Cc1ccc2c(c1)C1CN(C)CCC1N2C(=O)c1cccc(S(=O)(=O)N(C)C)c1 (centres undefined)	-3.1	0.5	-0.1	-3.2	-0.7	/
O=C(OCn1ncc(Cl)c(Cl)c1=O)c1cccc(C(F)(F)F)c1	-0.7	-17.0	98.8*	-0.9	-0.7	20.6
CC(C)c1ccc(NC(=O)c2sccc2-n2cccc2)cc1	-1.6	3.0	83.6*	-1.3	1.0	25.4
SMILES	Rad51 HR inh	TNF necrop inh	L929 necroptosis	HMGR II inh	PERK inhibitor	zVAD necrop conf
Clc1ccc(CN2CCC(Cc3ccccc3)CC2)cc1	0.5	2.0	0.0	-0.5	-0.5	/
CC(C)c1ccc(-n2cnn(-c3ncccc3[N+](=O)[O-])c2=O)cc1	5.8	2.1	77.8*	2.5	0.9	0.6
CCOc1cc(/C=N\Nc2ncc(F)c(N3CCOCC3)n2)ccc1Oc1nc(Cl)ncc1F	13.5	-10.3	13.8	/	-2.0	/
Cc1ccc(-c2nc(Nc3ccccc3)n[nH]2)cc1	5.2	12.0	77.0*	-1.5	0.0	77.1*
Cn1c(SCc2ccccn2)nc2c1c(=O)[nH]c(=O)n2C	5.9	0.8	0.9	/	1.2	/
Cc1nnsc1SCCNC(=O)Nc1ccc(Cl)cc1	6.5	3.3	78.8*	6.0	0.0	4.9
CCC(=O)n1nc(-c2cccnc2)nc1NCc1ccccc1	/	2.4	79.3*	3.6	2.4	7.6
O=c1oc2c(-c3cccc(F)c3)cc(O)cc2s1	-6.2	-1.5	-0.8	3.2	1.5	/
CCC(=O)n1nc(-c2cccnc2)nc1NCc1ccc(F)cc1	-4.7	2.3	71.9	-4.6	-0.2	/
CCOC(=O)CCC(=O)NNC(=O)c1ccc(NC(=O)c2ccccc2)cc1	/	-0.6	75.4*	-5.4	0.3	12.4
COc1ccc(-c2cc(=O)c3cc(O)ccc3o2)cc1	-2.6	-1.9	75.9*	-6.2	0.6	30.4
COc1ccc2nc(NC(=O)CN3CCN(C)CC3)sc2c1	4.4	-0.6	92.0*	0.5	0.2	37.2
COc1ccc(CCNC(=O)CCn2c(SCC(=O)N3CCCC3)nc3ccccc3c2=O)cc1OC	-0.4	1.6	-0.1	/	0.5	/
Cn1ccnc1SCC(=O)Nc1sccc1C#N	-4.6	0.5	4.0	-6.9	0.9	/
O=[N+]([O-])c1ccc(-c2cnc[nH]2)cc1	12.5	2.8	0.7	/	0.5	/
Cc1cccc(NC(=O)Nc2ccc(C)c(C)c2)n1	-0.5	-1.4	75.0*	-2.9	-0.6	6.3
Clc1ccc(COn2ccnc2)cc1Cl	1.7	88.5*	88.2*	-0.3	0.5	92.3*
Cc1ccc(N=c2oc3cc(O)ccc3cc2C(N)=O)cc1	-3.9	-11.1	78.6*	-0.6	0.2	37.7
Cc1cccc(SC2CCN(Cc3nc(CC4CC4)no3)CC2)c1	/	1.5	-0.9	-2.9	2.1	/
Cc1nc(NCc2ccco2)c(C#N)c2c1COC(C)(C)C2	-3.7	1.0	-0.5	-0.1	0.5	/
Cc1cccc(NC(=O)Nc2ccc([N+](=O)[O-])cc2)n1	-2.2	-0.5	76.5*	-0.6	2.0	40.0
N#Cc1ccsc1NC(=O)CSc1nnnn1-c1ccc(O)cc1	/	1.8	76.1*	-0.9	1.5	40.9
COc1ccccc1-c1cc(C(F)(F)F)nc(S(=O)(=O)CCCC(=O)N2CCOCC2)n1	5.5	-17.6	-0.3	0.2	1.1	/
O=C1CNC(=S)N1CCc1ccc(Cl)cc1	-4.0	20.6	83.2*	/	-0.2	35.0
COc1ccc2c(c1)CCc1c(C(=O)Nc3cc(C)n(Cc4ccc(Cl)cc4)n3)noc1-2	-0.6	1.4	4.3	-1.3	0.2	/
CC(C)CCn1nnnc1CN1CCN(c2ccccc2)CC1	17.2	0.8	2.9	-2.8	1.4	/
CCNC(=S)N1CCC(NC(=O)C2CCCCC2)CC1	-4.8	-0.3	0.1	2.8	0.3	/
CCc1ccc(CNC(=O)Cn2nc(-c3ccc(C)cc3)ccc2=O)cc1	-0.6	-0.8	-0.5	-5.1	0.3	/

Compound activity from PubChem BioAssay.
